Experimental data from different studies.
Target: Protein kinase C epsilon type (PRKCE, Homo sapiens, UniProt Q02156)
Residues used in one study (Q02156 1-737): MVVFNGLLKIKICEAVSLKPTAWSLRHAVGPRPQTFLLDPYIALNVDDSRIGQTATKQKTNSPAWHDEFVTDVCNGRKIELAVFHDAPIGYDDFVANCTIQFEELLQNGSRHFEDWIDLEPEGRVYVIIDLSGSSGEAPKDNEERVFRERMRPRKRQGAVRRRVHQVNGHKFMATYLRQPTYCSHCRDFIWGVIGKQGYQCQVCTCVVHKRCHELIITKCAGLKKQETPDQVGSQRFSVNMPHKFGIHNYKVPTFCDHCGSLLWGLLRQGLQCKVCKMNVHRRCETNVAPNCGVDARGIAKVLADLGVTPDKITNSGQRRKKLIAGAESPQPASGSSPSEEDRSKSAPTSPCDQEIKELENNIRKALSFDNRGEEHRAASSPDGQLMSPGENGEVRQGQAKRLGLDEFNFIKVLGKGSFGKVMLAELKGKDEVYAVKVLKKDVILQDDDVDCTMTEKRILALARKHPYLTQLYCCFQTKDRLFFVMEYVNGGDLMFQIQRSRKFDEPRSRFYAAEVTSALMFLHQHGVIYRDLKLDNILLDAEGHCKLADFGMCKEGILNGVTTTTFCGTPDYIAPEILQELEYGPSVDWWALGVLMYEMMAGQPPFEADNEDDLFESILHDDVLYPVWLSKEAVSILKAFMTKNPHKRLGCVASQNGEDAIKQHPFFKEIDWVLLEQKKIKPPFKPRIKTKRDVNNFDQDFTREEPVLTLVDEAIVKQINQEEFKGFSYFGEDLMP

SMILES | assay | conditions | remaining binding
CN(C(=O)c1ccccc1)c1cc(N(C)c2ccc3c(c2)CCc2ccc(C(=O)NCCN4CCOCC4)cc2C3=O)ccc1F | cell-free assay, competition with immobilised ligand | 1 µM | 87%
COc1ccnn2ncc(-c3ccnc(N(C)C)n3)c12 | binding | 1 µM | 100%
N#Cc1ccccc1CSc1nnc2c(n1)[nH]c1ccccc12 | binding, competition with immobilised ligand | 10 µM | 100%
CN(C)c1ncc(F)c(-c2cnn3ncccc23)n1 | binding | 1 µM | 95%
O=C(c1ccc(Nc2nccc(-c3cc4ccccc4s3)n2)cc1)N1CCC(N2CCCC2)CC1 | binding, competition with immobilised ligand | 1 µM | 68%
CCS(=O)(=O)c1cc2cc(C[C@](O)(CC(C)(C)c3ccc(F)cc3C(N)=O)C(F)(F)F)[nH]c2cn1 | cell-free assay, competition with immobilised ligand | 1 µM | 96%
O=C(NCC1CCOCC1)c1n[nH]cc1NC(=O)c1c(F)cccc1F | binding, competition with immobilised ligand | 1 µM | 87%
O=C(N[C@H]1CCCCC/C=C\C2C[C@@]2(C(=O)O)NC(=O)[C@@H]2C[C@@H](Oc3ccncc3)CN2C1=O)OC1CCCC1 (some centres unmarked) | cell-free assay, competition with immobilised ligand | 1 µM | 100%
CC1CCCN1c1nccc(-c2cnn3ncccc23)n1 (centres unmarked) | binding | 1 µM | 100%
C[C@@H]1CN(c2ccc3ncc(-c4ccc5[nH]nc(C6CC6)c5c4)n3n2)C[C@H](C)O1 | binding, competition with immobilised ligand | 50 nM | 86%
N[C@@H]1CCN(c2nccc(-c3cnn4ncccc34)n2)C1 | binding | 1 µM | 97%
COc1cnc(Nc2cccc(S(N)(=O)=O)c2)nc1N1CCN(c2ccccc2)CC1 | binding, competition with immobilised ligand | 1 µM | 100%
Cc1c[nH]c2nccc(Oc3c(F)cc(Nc4cc(Cl)nc(N)n4)cc3F)c12 | cell-free assay, competition with immobilised ligand | 0.1 µM | 96%
C[C@@H]1CCN(c2nccc(-c3cnn4ncccc34)n2)C1 | binding | 1 µM | 100%
c1cncc(-c2cccc(Nc3nccc(NC4CCCCC4)n3)c2)c1 | binding, competition with immobilised ligand | 10 µM | 46%
O=C(NCCCN1CCOCC1)c1ccc(Nc2nccc(-c3cc4ccccc4s3)n2)cc1 | binding, competition with immobilised ligand | 1 µM | 71%
CS(=O)(=O)N1CCCC(NC(=O)[C@H](CCC2CCCCC2)NC(=O)c2ccc(CNc3ncnc4c3nnn4-c3ccccc3)cc2)C1 (some centres unmarked) | cell-free assay, competition with immobilised ligand | 0.1 µM | 63%
